Measured values as given in ChEMBL document CHEMBL3526095, “Characterization of the in vitro and in vivo metabolism and disposition and cytochrome P450 inhibition/induction profile of saxagliptin in human” (Drug Metab Dispos, 2012).

How the values were obtained:
Cytochrome P450 1A2 [1] = target: T1, Cytochrome P450 1A2 (Homo sapiens, UniProt P05177); assay: Inhibition of CYP1A2 in human liver microsomes assessed as phenacetin O-deethylation after 3 mins by LC-MS/MS analysis in presence of NADPH; type: ADME
T1 sequence (P05177 whole entry): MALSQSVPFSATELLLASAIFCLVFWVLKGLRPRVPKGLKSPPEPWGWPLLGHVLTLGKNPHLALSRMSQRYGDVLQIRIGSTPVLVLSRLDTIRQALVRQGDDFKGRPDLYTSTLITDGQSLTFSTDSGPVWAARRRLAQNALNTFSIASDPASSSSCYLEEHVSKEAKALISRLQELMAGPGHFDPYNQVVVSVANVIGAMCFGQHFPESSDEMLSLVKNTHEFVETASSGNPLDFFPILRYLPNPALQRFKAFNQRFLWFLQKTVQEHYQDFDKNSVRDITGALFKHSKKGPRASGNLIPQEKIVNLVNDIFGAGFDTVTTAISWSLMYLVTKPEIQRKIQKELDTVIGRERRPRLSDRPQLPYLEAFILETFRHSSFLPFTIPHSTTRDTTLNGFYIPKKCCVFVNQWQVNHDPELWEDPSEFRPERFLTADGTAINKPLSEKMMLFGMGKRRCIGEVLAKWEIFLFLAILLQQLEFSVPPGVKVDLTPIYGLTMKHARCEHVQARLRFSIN

Cytochrome P450 2A6 [2] = target: T2, Cytochrome P450 2A6 (Homo sapiens, UniProt P11509); assay: Inhibition of CYP2A6 in human liver microsomes assessed as coumarin 7-hydroxylation after 3 mins by LC-MS/MS analysis in presence of NADPH; type: ADME
T2 sequence (P11509 whole entry): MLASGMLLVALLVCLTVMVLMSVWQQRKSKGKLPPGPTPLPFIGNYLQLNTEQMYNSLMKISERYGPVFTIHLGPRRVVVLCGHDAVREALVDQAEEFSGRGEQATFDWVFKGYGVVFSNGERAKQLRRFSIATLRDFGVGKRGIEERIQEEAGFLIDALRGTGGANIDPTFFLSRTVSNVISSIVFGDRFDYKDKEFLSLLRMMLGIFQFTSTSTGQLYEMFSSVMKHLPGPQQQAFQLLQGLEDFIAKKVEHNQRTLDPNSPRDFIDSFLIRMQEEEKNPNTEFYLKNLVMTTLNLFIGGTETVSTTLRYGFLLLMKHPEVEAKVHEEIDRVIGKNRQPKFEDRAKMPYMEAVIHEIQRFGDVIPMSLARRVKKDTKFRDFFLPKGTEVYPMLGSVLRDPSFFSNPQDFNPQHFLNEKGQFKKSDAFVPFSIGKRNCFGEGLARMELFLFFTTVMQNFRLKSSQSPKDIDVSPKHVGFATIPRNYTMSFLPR

Cytochrome P450 3A4 [3] = target: T3, Cytochrome P450 3A4 (Homo sapiens, UniProt P08684); assay: Inhibition of CYP3A4 in human liver microsomes assessed as testosterone 6beta-hydroxylation after 3 mins by LC-MS/MS analysis in presence of NADPH; type: ADME
Cytochrome P450 1A2 [4] = target: T1, Cytochrome P450 1A2; assay: Inhibition of CYP1A2 in human liver microsomes assessed as phenacetin O-deethylation preincubated for 15 mins by LC-MS/MS analysis in presence of NADPH; type: ADME
Cytochrome P450 2A6 [5] = target: T2, Cytochrome P450 2A6; assay: Inhibition of CYP2A6 in human liver microsomes assessed as coumarin 7-hydroxylation preincubated for 15 mins by LC-MS/MS analysis in presence of NADPH; type: ADME
Cytochrome P450 3A4 [6] = target: T3, Cytochrome P450 3A4; assay: Inhibition of CYP3A4 in human liver microsomes assessed as midazolam 1'-hydroxylation preincubated for 15 mins by LC-MS/MS analysis; type: ADME
Cytochrome P450 3A4 [7] = target: T3, Cytochrome P450 3A4; assay: Inhibition of CYP3A4 in human liver microsomes assessed as testosterone 6beta-hydroxylation preincubated for 15 mins by LC-MS/MS analysis in presence of NADPH; type: ADME
Hepatocyte [8] = assay: Induction of CYP2B6 mRNA expression in human hepatocytes assessed as bupropion hydroxylation up to 100 uM by LC-MS/MS analysis; type: ADME, cell-based
Outline: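 Primary hepatocytes from three donors treated once daily for 3 days: saxagliptin 0.2–25 µM, M2 0.2–100 µM, 0.1% DMSO as vehicle. Microsomal activity assayed by LC-MS/MS: phenacetin 100 µM with 0.02 mg/ml protein (CYP1A2), bupropion 250 µM with 0.02 mg/ml (CYP2B6), testosterone 200 µM with 0.01 mg/ml (CYP3A4). mRNA measured by TaqMan qPCR as 2^ΔCT relative to endogenous control and DMSO.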

Cytochrome P450 3A4 [9] = target: T3, Cytochrome P450 3A4; assay: Drug metabolism assessed as human CYP3A4-mediated metabolite formation treated with 10 uM of [14C]saxagliptin after 30 mins by LC-MS/MS analysis; type: ADME; settings: recombinant enzyme, 0.5 h
Outline: (§1)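 Expressed human CYP3A4 or CYP3A5 at 500 pmol/ml, incubated with 10 µM [14C]saxagliptin and 1 mM NADPH in 100 mM phosphate buffer pH 7.4 at 37°C for 30 min. Stopped with ice-cold acetonitrile; analysed by LC-MS/MS and off-line radioanalysis.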

Cytochrome P450 3A5 = Cytochrome P450 3A5 (Homo sapiens, UniProt P20815); assay: Drug metabolism assessed as human CYP3A5-mediated metabolite formation treated with 10 uM of [14C]saxagliptin after 30 mins by LC-MS/MS analysis; type: ADME; settings: recombinant enzyme, 0.5 h; outline: as §1
[10] = Drug level in human urine treated with 50 mg, po of [14C]saxagliptin up to 168 hrs by LC-MS/MS analysis; type: ADME, organism-based; settings: in vivo
Outline: (§2)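 Single 50-mg oral solution dose of [14C]saxagliptin (91.5 µCi) given to healthy male subjects after a 10-h fast. Urine collected as 0–12 h and 12–24 h pools, then in 24-h intervals to 168 h. Saxagliptin and M2 measured by validated positive-ESI LC-MS/MS with MRM; urine standard curves 25–5000 ng/ml for saxagliptin and 50–10,000 ng/ml for M2.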

Liver microsome [11] = assay: Drug level in human liver microsomes treated with 10 uM of [14C]saxagliptin after 1 hr by LC-MS/MS analysis in presence of NADPH; type: ADME
Outline: (§3)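 Pooled HLM at 1 mg/ml protein, incubated with 10 µM [14C]saxagliptin and 1 mM NADPH in 100 mM phosphate buffer pH 7.4 at 37°C for 60 min. Quenched with ice-cold acetonitrile; supernatant analysed by LC-MS/MS and off-line radioanalysis.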

Hepatocyte [12] = assay: Cytotoxicity against human hepatocytes up to 25 uM by lactate dehydrogenase assay; type: cell-based
[13] = Oral bioavailability in monkey; type: ADME, organism-based, Macaca mulatta; settings: rhesus monkey, in vivo
[14] = Drug metabolism in human assessed as metabolite level in urine at 50 mg, po up to 168 hrs by LC-MS/MS analysis; type: ADME, organism-based; settings: in vivo; outline: as §2
[15] = Drug metabolism in human liver microsomes assessed as compound turnover at 10 uM after 1 hr by LC-MS/MS analysis in presence of NADPH; type: ADME; settings: read-out: Drug metabolism; outline: as §3
Liver microsome [16] = assay: Drug metabolism in human liver microsomes assessed as formation of 5-hydroxy saxagliptin Michaelis-Menten kinetic analysis; type: ADME
Outline: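 M2 formation kinetics measured in triplicate at twelve saxagliptin concentrations from 1 to 800 µM. Enzyme source was pooled HLM (0.25 mg/ml, 30 min, 37°C) or expressed CYP3A4 or CYP3A5 (10 pmol/ml, 10 min). Incubations contained 1 mM NADPH and 2 mM MgCl2 in phosphate buffer pH 7.4.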

T3 sequence (P08684 whole entry): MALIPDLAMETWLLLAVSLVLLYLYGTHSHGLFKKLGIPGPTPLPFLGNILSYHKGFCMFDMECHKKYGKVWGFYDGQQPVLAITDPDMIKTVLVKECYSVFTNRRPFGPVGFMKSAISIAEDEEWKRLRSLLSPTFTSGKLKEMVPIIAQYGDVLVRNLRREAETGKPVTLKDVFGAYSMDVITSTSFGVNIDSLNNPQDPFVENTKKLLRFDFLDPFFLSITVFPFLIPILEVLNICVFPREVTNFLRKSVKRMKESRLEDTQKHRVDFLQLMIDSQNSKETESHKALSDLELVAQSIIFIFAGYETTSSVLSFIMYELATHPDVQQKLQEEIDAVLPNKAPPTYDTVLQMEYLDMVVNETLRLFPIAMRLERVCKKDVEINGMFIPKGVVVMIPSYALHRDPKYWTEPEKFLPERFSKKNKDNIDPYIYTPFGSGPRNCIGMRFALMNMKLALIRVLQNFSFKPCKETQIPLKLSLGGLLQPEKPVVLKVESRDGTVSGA
Chain of Cytochrome P450 3A5 (P20815 whole entry): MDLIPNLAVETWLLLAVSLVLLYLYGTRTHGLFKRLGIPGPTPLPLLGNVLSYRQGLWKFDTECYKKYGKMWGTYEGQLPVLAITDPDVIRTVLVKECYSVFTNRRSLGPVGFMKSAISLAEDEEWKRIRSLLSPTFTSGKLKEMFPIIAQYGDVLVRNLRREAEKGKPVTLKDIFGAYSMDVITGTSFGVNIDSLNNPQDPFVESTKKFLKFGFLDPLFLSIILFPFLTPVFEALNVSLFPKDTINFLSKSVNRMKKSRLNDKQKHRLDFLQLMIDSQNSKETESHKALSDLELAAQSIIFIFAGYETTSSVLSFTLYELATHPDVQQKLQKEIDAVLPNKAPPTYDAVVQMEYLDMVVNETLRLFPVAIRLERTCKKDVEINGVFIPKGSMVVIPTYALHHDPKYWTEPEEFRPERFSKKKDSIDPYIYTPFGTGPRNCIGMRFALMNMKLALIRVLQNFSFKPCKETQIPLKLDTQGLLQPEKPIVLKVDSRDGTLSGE

IC50 (Cytochrome P450 1A2 [1]) [µM] | IC50 (Cytochrome P450 2A6 [2]) [µM] | IC50 (Cytochrome P450 3A4 [3]) [µM] | IC50 (Cytochrome P450 1A2 [4]) [µM] | IC50 (Cytochrome P450 2A6 [5]) [µM] | IC50 (Cytochrome P450 3A4 [6]) [µM] | IC50 (Cytochrome P450 3A4 [7]) [µM] | Activity (Hepatocyte [8]) | Drug metabolism (Cytochrome P450 3A4 [9]) | Drug metabolism (Cytochrome P450 3A5) | Drug metabolism [10] | Drug metabolism (Liver microsome [11]) | bioavailability [13] [%] | Drug metabolism [14] | metabolised at 1 h, 10 µM [15] [%] | Km (Liver microsome [16]) [µM] | Vmax (Liver microsome [16]) [pmol/min] | SMILES | Activity (Hepatocyte [12])
> 200 | > 200 | > 200 | > 200 | > 200 | > 200 | > 200 | Not Active | metabolite_detected | metabolite_detected | metabolite_detected | metabolite_detected |  |  |  |  |  | N#C[C@@H]1C[C@@H]2C[C@@H]2N1C(=O)[C@@H](N)C12CC3CC(O)(CC(O)(C3)C1)C2 | 
 |  |  |  |  |  |  |  |  |  |  |  | 51 | metabolite_detected | 32 | 94.8 | 496 | N#C[C@@H]1C[C@@H]2C[C@@H]2N1C(=O)[C@@H](N)C12CC3CC(CC(O)(C3)C1)C2 [SAXAGLIPTIN ANHYDROUS] | Non-toxic
